This note sets out measurements from ChEMBL document CHEMBL3352594 (J Med Chem, 2014).

pIC50: −log10 of the molar value. Activity calls are given as the source filed them. The rule behind the calls is not given here.

In data set [1] the test system is Mus musculus. The data set can be described thus: Antiinflammatory activity in specific pathogen-free COPD-like lung inflammation BALB/c mouse model assessed as inhibition of TNFalpha level at 2 umol/kg/day, po for 35 days measured 24 hrs post last dose relative to vehicle-treated control. The class given is functional, organism-based. Summed up: (§1)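 Male SPF BALB/c mice (18−20 g) exposed to cigarette smoke 5 min twice daily on days 2−13 and 15−35, with 20 μg LPS in 30 μL saline on days 1 and 14. Dosed orally 1 h before first exposure, daily for 35 days. Lungs lavaged 3× with 0.8 mL ice-cold saline about 24 h after last dose. Supernatant cytokines measured by ELISA. n = 8−11, mean ± SEM, Student's t test.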

Data set [2] concerns Macrophage. The data set is described as follows: Inhibition of LPS-induced NO production in C57BL/6 mouse macrophages preincubated with compound for 1 hr before LPS challenge measured after 24 hrs by Griess method. The class given is functional, cell-based. As to conditions: C57BL/6, Macrophage. Summed up:
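Peritoneal macrophages harvested from male C57BL/6J mice 3 days after ip thioglycollate; 1 × 10^5 cells/well in RPMI-1640 + 5% newborn calf serum, nonadherent cells removed after 2 h. Compounds added 1 h before LPS 1 μg/mL; 24 h later supernatant nitrite read by Griess reagent at 570 nm against a nitrite standard curve. IC50 from ≥2 experiments in triplicate; selectivity index = cytotoxicity IC50 / NO-inhibition IC50.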

Data set [3] relates to Mus musculus. The data set is described as follows: Antiinflammatory activity in Kunming mouse assessed as inhibition of croton oil-induced ear edema at 5 umol/kg, po administered before challenge relative to vehicle-treated control. The class given is functional. Summed up:
(§2)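 Male Kunming mice; croton oil applied topically to left ear at 0.4 mg/ear. Test agent or equal-volume vehicle given 1 h before (po 5, 10, 20 μmol/kg; sc 77, 154, 308 μmol/kg). Euthanized under pentobarbital 4 h after croton oil; 8 mm ear punches weighed, left minus right weight = edema; inhibition vs vehicle group. n = 10 (po) or 8–9 (sc); mean ± SEM.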

Data set [4] has as its system Mus musculus. The data set can be described thus: Antiinflammatory activity in specific pathogen-free COPD-like lung inflammation BALB/c mouse model assessed as inhibition of IL-1beta level at 2 umol/kg/day, po for 35 days measured 24 hrs post last dose relative to vehicle-treated control. The class given is functional, organism-based. Summed up: as §1
For data set [5], the system named is Macrophage. The data set is described as follows: Inhibition of intrinsic NO production in C57BL/6 mouse macrophages at 10 uM measured after 24 hrs by Griess method. The class given is functional, cell-based. The procedure, abridged:
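Unstimulated peritoneal macrophages (no LPS) cultured 2 h, then exposed to compound at 10 μM for 24 h. Supernatant nitrite measured by Griess assay at 570 nm against a standard curve; untreated, vehicle and LPS (1 μg/mL) wells as controls. Three independent experiments, mean ± SEM.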

The test system of data set [6] is Mus musculus. The data set is described as follows: Antiinflammatory activity in specific pathogen-free COPD-like lung inflammation BALB/c mouse model assessed as inhibition of IL-6 level at 2 umol/kg/day, po for 35 days measured 24 hrs post last dose relative to vehicle-treated control. The class given is functional, organism-based. Summed up: as §1
Data set [7] has as its system Mus musculus. The data set can be described thus: Antiinflammatory activity in specific pathogen-free COPD-like lung inflammation BALB/c mouse model assessed as inhibition of eosinophils at 2 umol/kg/day, po for 35 days measured 24 hrs post last dose relative to vehicle-treated control. The class given is functional, organism-based. Summed up:
(§3)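 Male SPF BALB/c mice (18−20 g) given cigarette smoke 5 min twice daily (days 2−13, 15−35) plus LPS 20 μg in 30 μL saline on days 1 and 14. Oral dosing 1 h before first exposure, daily for 35 days. BAL (3 × 0.8 mL ice-cold saline) collected about 24 h after final dose. Centrifuged pellet resuspended in 200 μL PBS and counted by hemocytometer for differential cells.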

Data set [8] in a line: Cytotoxicity against C57BL/6 mouse macrophages after 24 hrs by MTT assay. As to conditions: C57BL/6, Macrophage. The class given is cell-based. The procedure, abridged: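 Thioglycollate-elicited peritoneal macrophages from male C57BL/6 mice, 1 × 10^5 cells/well, adhered 2 h, then exposed to compounds 24 h. Washed, MTT (5 mg/mL in PBS) added 4 h at 37 °C, formazan dissolved in DMSO, absorbance 570 nm.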

For data set [9], the system named is Mus musculus. The data set can be described thus: Antiinflammatory activity in specific pathogen-free COPD-like lung inflammation BALB/c mouse model assessed as inhibition of neutrophils at 2 umol/kg/day, po for 35 days measured 24 hrs post last dose relative to vehicle-treated control. The class given is functional. The procedure, abridged: as §3
Data set [10] has as its system Mus musculus. The data set is described as follows: Antiinflammatory activity in specific pathogen-free COPD-like lung inflammation BALB/c mouse model assessed as inhibition of white blood cells at 2 umol/kg/day, po for 35 days measured 24 hrs post last dose relative to vehicle-treated control. The class given is functional, organism-based. Summed up:
as §3

The nature of data set [11]: Toxicity in Kunming mouse administered orally as single dose measured over 14 days. The settings on record: in vivo, po. The class given is organism-based. Summed up: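 SPF Kunming mice, half male and half female, fasted 16 h with water allowed, then weighed and randomized at 10/group. Single gavage dose (0.1 mL/10 g) at various doses, with solvent-only controls. Survival monitored for 14 days.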

Data set [12] relates to Mus musculus. The data set can be described thus: Antiinflammatory activity in Kunming mouse assessed as inhibition of croton oil-induced ear edema at 10 umol/kg, po administered before challenge relative to vehicle-treated control. The class given is functional. Summed up: as §2
Data set [13] deals with Mus musculus. The data set is described as follows: Antiinflammatory activity in Kunming mouse assessed as inhibition of croton oil-induced ear edema at 20 umol/kg, po administered before challenge relative to vehicle-treated control. The class given is functional. The procedure, abridged: as §2
Data set [14] deals with Macrophage. The data set can be described thus: Selectivity index, ratio of IC50 for C57BL/6 mouse macrophages to IC50 for LPS-induced NO production in C57BL/6 mouse macrophages.

Turning to `COC(=O)[C@]12OC[C@]34[C@H]([C@@H](O)[C@@H]1O)[C@@]1(C)CC(=O)C(OC(=O)CCC(=O)OCCCCOc5no[n+]([O-])c5S(=O)(=O)c5ccccc5)=C(C)[C@@H]1C[C@H]3OC(=O)[C@H](OC(=O)C=C(C)C)[C@@H]24`, the inhibition entry in the data set on Mus musculus [1], in the data set on Mus musculus [4], in the data set on Mus musculus [6], in the data set on Mus musculus [7] and in the data set on Mus musculus [10] was “Active” each time. The pIC50 was 7.05 with Macrophage [2] and 6.10 in data set [8]. Further, in the data set with Mus musculus [3], the inhibition in vivo at 5 µmol/kg was found to be 29.4%. The inhibition result with Macrophage [5] is “inactive”. The inhibition in vivo at 2 µmol/kg in the data set with Mus musculus [9] is 85%. In data set [11], this compound returned a 50% lethal dose (LD50) at 336 h of 41.1 µmol/kg. Besides, the inhibition in vivo at 10 µmol/kg with Mus musculus [12] came to 39.9%. Further, the inhibition in vivo at 20 µmol/kg in the data set with Mus musculus [13] amounted to 53.9%. In addition, the “Ratio IC50” value in the data set with Macrophage [14] was 8.9.
